Measurements: ChEMBL document CHEMBL1240350, “In vitro activity of CEM-101 against Streptococcus pneumoniae and Streptococcus pyogenes with defined macrolide resistance mechanisms” (Antimicrob Agents Chemother, 2010)
Values after ≈ are worked out from the molar mass of the structure shown.

How the values were obtained:
[1] = test system: Streptococcus pyogenes; assay: Antibacterial activity against Streptococcus pyogenes harboring erm(B) gene after overnight incubation by agar dilution method; type: functional
Method in brief: (§1)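 Clinical isolates collected 1998–2008, with macrolide-resistance genes confirmed by PCR. MICs by agar dilution on Mueller-Hinton agar with 5% sheep blood. Inoculum 10^4 CFU/spot, incubated overnight at 35°C in ambient air. S. pneumoniae ATCC 49619 was the quality-control strain in every run.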

[2] = test system: Streptococcus pyogenes; assay: Antibacterial activity against macrolide-resistant Streptococcus pyogenes 237 harboring mutation in L4 ribosomal protein after 50 passages following overnight incubation by agar dilution method
[3] = test system: Streptococcus pyogenes; assay: Antibacterial activity against macrolide-resistant Streptococcus pyogenes 2094 harboring erm(A) gene after 43 passages and 10 compound-free subculturing by retest method
[4] = test system: Streptococcus pneumoniae; assay: Antibacterial activity against macrolide-resistant Streptococcus pneumoniae 2686 harboring mutation in L4 ribosomal protein after overnight incubation by agar dilution method; type: functional
[5] = test system: Streptococcus pyogenes; assay: Antibacterial activity against macrolide-resistant Streptococcus pyogenes 2011 harboring mef(A) gene after 35 passages and 10 compound-free subculturing by retest method
[6] = test system: Streptococcus pneumoniae; assay: Antibacterial activity against Streptococcus pneumoniae harboring erm(A) gene after overnight incubation by agar dilution method; type: functional; method in brief: as §1
[7] = test system: Streptococcus pneumoniae; assay: Antibacterial activity against macrolide-resistant Streptococcus pneumoniae 2686 harboring mutation in L4 ribosomal protein after 22 passages and 10 compound-free subculturing by retest method; type: functional
[8] = test system: Streptococcus pneumoniae; assay: Antibacterial activity against macrolide-resistant Streptococcus pneumoniae 3665 harboring mef(A) gene after overnight incubation by agar dilution method; type: functional
[9] = test system: Streptococcus pneumoniae; assay: Antibacterial activity against macrolide-resistant Streptococcus pneumoniae 24 harboring erm(B) gene after 14 passages and 10 compound-free subculturing by retest method; type: functional; conditions: Streptococcus pneumoniae, 24; read-out: MIC
Method in brief: (§2)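 Multistep selection by daily serial passage in subinhibitory drug concentrations. Medium was cation-adjusted Mueller-Hinton broth plus 5% lysed horse blood. Each day the next inoculum came from the tube 1–2 dilutions below the MIC whose turbidity matched the growth control, for up to 50 days. Clone MICs by CLSI macrodilution; identity to the parent confirmed by SmaI PFGE.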

[10] = test system: Streptococcus pneumoniae; assay: Antibacterial activity against macrolide-susceptible Streptococcus pneumoniae 1077 after 15 passages and 10 compound-free subculturing by retest method; type: functional
[11] = test system: Streptococcus pneumoniae; assay: Antibacterial activity against macrolide-susceptible Streptococcus pneumoniae 7127 harboring S20N mutation in L4 ribosomal protein and A105V mutation in L22 ribosomal protein after 15 passages and 10 compound-free subculturing by retest method; type: functional
[12] = test system: Streptococcus pneumoniae; assay: Antibacterial activity against penicillin-intermediate Streptococcus pneumoniae after overnight incubation by agar dilution method; type: functional
Method in brief: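 Agar dilution on Mueller-Hinton agar supplemented with 5% sheep blood, inoculum 10^4 CFU/spot, read after overnight incubation at 35°C in ambient air. Clinical isolates with defined genotypes; S. pneumoniae ATCC 49619 quality control strain included in each run. MIC50/MIC90 are MICs inhibiting 50% and 90% of isolates.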

[13] = test system: Streptococcus pyogenes; assay: Antibacterial activity against macrolide-resistant Streptococcus pyogenes 2011 harboring mef(A) gene after overnight incubation by agar dilution method
[14] = test system: Streptococcus pneumoniae; assay: Antibacterial activity against macrolide-resistant Streptococcus pneumoniae 2686 harboring mutation in L4 ribosomal protein after 25 passages and 10 compound-free subculturing by retest method; type: functional
[15] = test system: Streptococcus pyogenes; assay: Antibacterial activity against macrolide-resistant Streptococcus pyogenes harboring erm(A) gene after overnight incubation by agar dilution method; type: functional
Method in brief: (§3)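 Agar dilution MICs on Mueller-Hinton agar with 5% sheep blood. Inoculum 10^4 CFU/spot, incubated overnight at 35°C in ambient air. Clinical S. pneumoniae or group A streptococcal isolates; resistance genotypes (erm(B), erm(A), mef(A)/mef(E)) were assigned by PCR. S. pneumoniae ATCC 49619 served as QC strain in each run. Range, MIC50 and MIC90 reported per phenotype group.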

[16] = test system: Streptococcus pneumoniae; assay: Antibacterial activity against macrolide-resistant Streptococcus pneumoniae 1076 harboring erm(B) and mef(A) gene after 14 passages and 10 compound-free subculturing by retest method; type: functional; method in brief: as §2
[17] = test system: Streptococcus pyogenes; assay: Antibacterial activity against macrolide-resistant Streptococcus pyogenes 2368 harboring erm(B) gene after overnight incubation by agar dilution method
[18] = test system: Streptococcus pneumoniae; assay: Antibacterial activity against macrolide-resistant Streptococcus pneumoniae 3665 harboring mef(A) gene after 26 passages and 10 compound-free subculturing by retest method; type: functional
[19] = test system: Streptococcus pneumoniae; assay: Antibacterial activity against macrolide-resistant Streptococcus pneumoniae 1076 harboring erm(B) and mef(A) gene after overnight incubation by agar dilution method; type: functional
[20] = test system: Streptococcus pneumoniae; assay: Antibacterial activity against macrolide-susceptible Streptococcus pneumoniae 1077 after 29 passages and 10 compound-free subculturing by retest method; type: functional
[21] = test system: Streptococcus pneumoniae; assay: Antibacterial activity against macrolide-susceptible Streptococcus pneumoniae 7127 harboring S20N mutation in L4 ribosomal protein and A105V mutation in L22 ribosomal protein after 29 passages and 10 compound-free subculturing by retest method; type: functional
[22] = test system: Streptococcus pyogenes; assay: Antibacterial activity against macrolide-resistant Streptococcus pyogenes 2094 harboring erm(A) gene after overnight incubation by agar dilution method
[23] = test system: Streptococcus pyogenes; assay: Antibacterial activity against macrolide-resistant Streptococcus pyogenes 2368 harboring erm(B) gene after 18 passages and 10 compound-free subculturing by retest method
[24] = test system: Streptococcus pneumoniae; assay: Antibacterial activity against Streptococcus pneumoniae harboring mutation in 23S rRNA after overnight incubation by agar dilution method; type: functional; method in brief: as §1
[25] = test system: Streptococcus pneumoniae; assay: Antibacterial activity against macrolide-resistant Streptococcus pneumoniae 24 harboring erm(B) gene after overnight incubation by agar dilution method; type: functional
[26] = test system: Streptococcus pneumoniae; assay: Antibacterial activity against macrolide-resistant Streptococcus pneumoniae 3009 harboring mutation in 23S rRNA after 25 passages and 10 compound-free subculturing by retest method; type: functional
[27] = test system: Streptococcus pneumoniae; assay: Antibacterial activity against macrolide-resistant Streptococcus pneumoniae harboring mutation in L4 ribosomal protein after overnight incubation by agar dilution method; type: functional; method in brief: as §3
[28] = test system: Streptococcus pyogenes; assay: Antibacterial activity against macrolide-susceptible Streptococcus pyogenes 2132 after 50 passages following overnight incubation by agar dilution method
[29] = test system: Streptococcus pneumoniae; assay: Antibacterial activity against penicillin-resistant Streptococcus pneumoniae after overnight incubation by agar dilution method; type: functional
Method in brief: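 Agar dilution on Mueller-Hinton agar supplemented with 5% sheep blood. Inoculum 10^4 CFU/spot, incubated overnight at 35°C in ambient air. Test strains were clinical pneumococcal isolates. S. pneumoniae ATCC 49619 was included as the quality control strain in each run. MIC range, MIC50 and MIC90 were reported for each susceptibility category.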

[30] = test system: Streptococcus pneumoniae; assay: Antibacterial activity against macrolide-resistant Streptococcus pneumoniae harboring erm(B) and mef(A) gene after overnight incubation by agar dilution method; type: functional; method in brief: as §3
[31] = test system: Streptococcus pneumoniae; assay: Antibacterial activity against macrolide-resistant Streptococcus pneumoniae harboring erm(B) gene after overnight incubation by agar dilution method; type: functional; method in brief: as §3
[32] = test system: Streptococcus pneumoniae; assay: Antibacterial activity against Streptococcus pneumoniae harboring mutation in L4 ribosomal protein after overnight incubation by agar dilution method; type: functional; method in brief: as §1

Compound	MIC50 [1] [µg/mL]	MIC90 [1] [µg/mL]	MIC [2] [µg/mL]	MIC [3] [µg/mL]	MIC [4] [µg/mL]	MIC [5] [µg/mL]	MIC [6] [µg/mL]	MIC [7] [µg/mL]	MIC [8] [µg/mL]	MIC [9] [µg/mL]	MIC [10] [µg/mL]	MIC [11] [µg/mL]	MIC50 [12] [µg/mL]	MIC90 [12] [µg/mL]	MIC [13] [µg/mL]	MIC [14] [µg/mL]	MIC50 [15] [µg/mL]	MIC90 [15] [µg/mL]	MIC [16] [µg/mL]	MIC [17] [µg/mL]	also measured
CC[C@H]1OC(=O)[C@H](C)[C@@H](O[C@H]2C[C@@](C)(OC)[C@@H](O)[C@H](C)O2)[C@H](C)[C@@H](O[C@@H]2O[C@H](C)C[C@H](N(C)C)[C@H]2O)[C@](C)(O)C[C@@H](C)CN(C)[C@H](C)[C@@H](O)[C@]1(C)O [AZITHROMYCIN]	> 64	> 64	8 (≈ 10.7 µM)	4 (≈ 5.34 µM)	> 64	16 (≈ 21.4 µM)	2 (≈ 2.67 µM)	> 64	8 (≈ 10.7 µM)	> 64	> 64	> 64	> 64	> 64	4 (≈ 5.34 µM)	> 64	16 (≈ 21.4 µM)	> 64	> 64	> 64	MIC [18]: 8 µg/mL (≈ 10.7 µM); MIC [19]: > 64 µg/mL; MIC [20]: > 64 µg/mL; MIC [21]: 1 µg/mL (≈ 1.34 µM); MIC [22]: 4 µg/mL (≈ 5.34 µM); MIC [23]: > 64 µg/mL; MIC [24]: 32 µg/mL (≈ 42.7 µM); MIC [25]: > 64 µg/mL; MIC [26]: > 64 µg/mL
CC[C@H]1OC(=O)[C@H](C)[C@@H](O[C@H]2C[C@@](C)(OC)[C@@H](O)[C@H](C)O2)[C@H](C)[C@@H](O[C@@H]2O[C@H](C)C[C@H](N(C)C)[C@H]2O)[C@](C)(OC)C[C@@H](C)C(=O)[C@H](C)[C@@H](O)[C@]1(C)O [CLARITHROMYCIN]	> 64	> 64	1 (≈ 1.34 µM)	8 (≈ 10.7 µM)	8 (≈ 10.7 µM)	4 (≈ 5.35 µM)	0.25 (≈ 0.334 µM)	32 (≈ 42.8 µM)	2 (≈ 2.67 µM)	> 64	> 64	16 (≈ 21.4 µM)	16 (≈ 21.4 µM)	> 64	4 (≈ 5.35 µM)	16 (≈ 21.4 µM)	2 (≈ 2.67 µM)	> 64	> 64	> 64	MIC50 [27]: 16 µg/mL (≈ 21.4 µM); MIC90 [27]: 32 µg/mL (≈ 42.8 µM); MIC [28]: 0.016 µg/mL (≈ 0.0214 µM); MIC50 [29]: 16 µg/mL (≈ 21.4 µM); MIC50 [30]: > 64 µg/mL; MIC50 [31]: > 64 µg/mL; MIC50 [32]: 16 µg/mL (≈ 21.4 µM); MIC90 [32]: 32 µg/mL (≈ 42.8 µM); MIC [18]: 8 µg/mL (≈ 10.7 µM); MIC [19]: > 64 µg/mL; MIC [20]: > 64 µg/mL; MIC [21]: 0.5 µg/mL (≈ 0.668 µM); MIC [22]: 0.5 µg/mL (≈ 0.668 µM); MIC [23]: > 64 µg/mL; MIC [24]: 8 µg/mL (≈ 10.7 µM); MIC [25]: > 64 µg/mL; MIC [26]: 64 µg/mL (≈ 85.6 µM)
